Experimental data as given in ChEMBL document CHEMBL2086296, “Synthesis of novel quinoline-2-one based chalcones of potential anti-tumor activity” (Eur J Med Chem, 2012).

Tests used:
[1] = system: OVCAR-3; test: Cytotoxicity against human OVCAR3 cells after 24 hrs by SRB assay; assay type: functional; details: OVCAR-3, 24 h
How it was run: (§1)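 NCI 60-line screen. Cells in RPMI 1640 with 5% FBS and 2 mM L-glutamine, seeded at 5,000–40,000 cells/well by doubling time, then incubated 24 h at 37 °C, 5% CO2 before dosing. Time-zero plates fixed with TCA at drug addition. DMSO stocks diluted in medium with gentamicin to five concentrations, […]. Protein read by SRB staining. GI50, TGI and LC50 derived relative to control and time-zero.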

[2] = system: LOX IMVI; test: (§2) Cytotoxicity against human LOXIMVI cells after 24 hrs by SRB assay; assay type: functional; how it was run: as §1
[3] = system: MDA-MB-231; test: (§3) Cytotoxicity against human MDA-MB-231 cells after 24 hrs by SRB assay; assay type: cell-based; details: mda-mb-231, 24 h
How it was run: (§4)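 NCI 60-cell screen. Cells grown in RPMI 1640 with 5% FBS and 2 mM L-glutamine, seeded at 5,000–40,000 cells/well, preincubated 24 h at 37 °C in 5% CO2. Drug stock in DMSO, diluted in medium with gentamicin; five final concentrations, 100, 10, 1.0, 0.1 and […]. Time-zero plates were TCA-fixed. Protein read by SRB staining; GI50, TGI and LC50 taken relative to time-zero.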

[4] = system: CAKI-1; test: Cytotoxicity against human CAKI-1 cells after 24 hrs by SRB assay; assay type: cell-based; details: caki-1, 24 h; how it was run: as §4
[5] = system: HL-60; test: Cytotoxicity against human HL60 cells after 24 hrs by SRB assay; assay type: cell-based; details: hl-60, 24 h; how it was run: as §4
[6] = system: HOP-62; test: Cytotoxicity against human HOP62 cells after 24 hrs by SRB assay; assay type: functional; details: HOP-62, 24 h; how it was run: as §1
[7] = system: MOLT-4; test: (§5) Cytotoxicity against human MOLT4 cells after 24 hrs by SRB assay; assay type: functional; details: MOLT-4, 24 h; how it was run: as §1
[8] = (§6) Cytotoxicity against human Hs 578T cells after 24 hrs by SRB assay; assay type: cell-based; how it was run: as §4
[9] = system: MDA-MB-435; test: Cytotoxicity against human MDA-MB-435 cells after 24 hrs by SRB assay; assay type: functional; details: MDA-MB-435, 24 h; how it was run: as §1
[10] = system: HCT-116; test: Cytotoxicity against human HCT116 cells after 24 hrs by SRB assay; assay type: cell-based; details: hct-116, 24 h; how it was run: as §4
[11] = system: SNB-75; test: Cytotoxicity against human SNB75 cells after 24 hrs by SRB assay; assay type: cell-based; details: snb-75, 24 h
How it was run: (§7)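 NCI 60-cell-line screen: cells grown in RPMI 1640 with 5% FBS and 2 mM L-glutamine, seeded at 5,000–40,000 cells/well by doubling time, and preincubated 24 h at 37 °C in 5% CO2. Time-zero plates were TCA-fixed. DMSO stocks were diluted in medium with gentamicin to five concentrations (100, 10, 1.0, 0.1, […]). Protein was read by SRB, and GI50, TGI and LC50 were derived against time-zero.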

[12] = system: OVCAR-5; test: Cytotoxicity against human OVCAR5 cells after 24 hrs by SRB assay; assay type: cell-based; details: ovcar-5, 24 h; how it was run: as §4
[13] = system: EKVX; test: (§8) Cytotoxicity against human EKVX cells after 24 hrs by SRB assay; assay type: cell-based; how it was run: as §4
[14] = system: OVCAR-4; test: Cytotoxicity against human OVCAR4 cells after 24 hrs by SRB assay; assay type: cell-based; details: ovcar-4, 24 h; how it was run: as §4
[15] = as §6; assay type: functional; how it was run: as §1
[16] = system: RXF 393; test: Cytotoxicity against human RXF393 cells after 24 hrs by SRB assay; assay type: cell-based; details: rxf 393, 24 h; how it was run: as §4
[17] = system: LOX IMVI; test: as §2; assay type: cell-based; how it was run: as §4
[18] = system: NCI/ADR-RES; test: (§9) Cytotoxicity against human NCI/ADR-RES cells after 24 hrs by SRB assay; assay type: cell-based; how it was run: as §4
[19] = system: MOLT-4; test: as §5; assay type: cell-based; details: molt-4, 24 h; how it was run: as §4
[20] = system: SN12C; test: Cytotoxicity against human SN12C cells after 24 hrs by SRB assay; assay type: cell-based; how it was run: as §7
[21] = system: OVCAR-8; test: (§10) Cytotoxicity against human OVCAR8 cells after 24 hrs by SRB assay; assay type: cell-based; details: ovcar-8, 24 h; how it was run: as §4
[22] = system: UACC-62; test: (§11) Cytotoxicity against human UACC62 cells after 24 hrs by SRB assay; assay type: functional; details: UACC-62, 24 h
How it was run: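 NCI 60-cell screen. Cells are grown in RPMI 1640 with 5% FBS and 2 mM L-glutamine and seeded at 5,000–40,000 cells/well according to doubling time. They are preincubated 24 h at 37 °C in 5% CO2, and Tz plates are TCA-fixed at drug addition. Drug stock is in DMSO, diluted in medium with gentamicin, and tested at five concentrations (100, 10, 1.0, 0.1, […]). Protein is read by SRB staining. GI50, TGI and LC50 are derived relative to time-zero and control wells.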

[23] = system: DU-145; test: Cytotoxicity against human DU145 cells after 24 hrs by SRB assay; assay type: functional; details: DU-145, 24 h; how it was run: as §1
[24] = system: UACC-62; test: as §11; assay type: cell-based; details: uacc-62, 24 h; how it was run: as §7
[25] = system: EKVX; test: as §8; assay type: functional; how it was run: as §1
[26] = system: SW-620; test: Cytotoxicity against human SW620 cells after 24 hrs by SRB assay; assay type: cell-based; details: sw-620, 24 h; how it was run: as §7
[27] = system: TK-10; test: Cytotoxicity against human TK10 cells after 24 hrs by SRB assay; assay type: cell-based; details: tk-10, 24 h; how it was run: as §7
[28] = system: MDA-MB-231; test: as §3; assay type: functional; details: MDA-MB-231, 24 h; how it was run: as §1
[29] = system: HOP-92; test: Cytotoxicity against human HOP92 cells after 24 hrs by SRB assay; assay type: cell-based; details: hop-92, 24 h; how it was run: as §4
[30] = system: NCI-H460; test: Cytotoxicity against human NCI-H460 cells after 24 hrs by SRB assay; assay type: cell-based; details: nci-h460, 24 h; how it was run: as §4
[31] = system: COLO 205; test: Cytotoxicity against human COLO205 cells after 24 hrs by SRB assay; assay type: functional; details: COLO 205, 24 h; how it was run: as §1
[32] = system: ACHN; test: Cytotoxicity against human ACHN cells after 24 hrs by SRB assay; assay type: cell-based; how it was run: as §4
[33] = system: OVCAR-8; test: as §10; assay type: functional; details: OVCAR-8, 24 h; how it was run: as §1
[34] = system: BT-549; test: Cytotoxicity against human BT549 cells after 24 hrs by SRB assay; assay type: cell-based; details: bt-549, 24 h; how it was run: as §4
[35] = system: SK-MEL-5; test: Cytotoxicity against human SK-MEL-5 cells after 24 hrs by SRB assay; assay type: functional; details: SK-MEL-5, 24 h; how it was run: as §1
[36] = system: MCF7; test: Cytotoxicity against human MCF7 cells after 24 hrs by SRB assay; assay type: functional; details: MCF7, 24 h; how it was run: as §1
[37] = system: SF-539; test: Cytotoxicity against human SF539 cells after 24 hrs by SRB assay; assay type: functional; details: SF-539, 24 h; how it was run: as §1
[38] = system: NCI-H226; test: Cytotoxicity against human NCI-H226 cells after 24 hrs by SRB assay; assay type: functional; details: NCI-H226, 24 h; how it was run: as §1
[39] = system: NCI/ADR-RES; test: as §9; assay type: functional; how it was run: as §1

O=C(/C=C/c1cc2ccccc2[nH]c1=O)c1ccc(Cl)cc1
GI50 [1]: 5.9 µM | TGI [1]: 30.9 µM | GI50 [2]: 3.26 µM | TGI [2]: 22.1 µM | LC50 [3]: > 100 µM | LC50 [4]: 6.8 µM | LC50 [5]: > 100 µM | GI50 [6]: 7.43 µM | TGI [6]: 44.2 µM | GI50 [7]: 3.11 µM | TGI [7]: > 100 µM | LC50 [8]: > 100 µM | GI50 [9]: 2.83 µM | TGI [9]: 13.1 µM | LC50 [10]: 66.5 µM | LC50 [11]: > 100 µM | LC50 [12]: > 100 µM | LC50 [13]: > 100 µM | LC50 [14]: > 100 µM | GI50 [15]: 11.1 µM | TGI [15]: > 100 µM | LC50 [16]: > 100 µM | LC50 [17]: > 100 µM | LC50 [18]: > 100 µM | LC50 [19]: > 100 µM | LC50 [20]: > 100 µM | LC50 [21]: 88.4 µM | GI50 [22]: 5.71 µM | TGI [22]: 54.3 µM | GI50 [23]: 4.08 µM | TGI [23]: 48.9 µM | LC50 [24]: > 100 µM | GI50 [25]: 4.92 µM | TGI [25]: > 100 µM | LC50 [26]: 56.6 µM | LC50 [27]: 75.8 µM | GI50 [28]: 6.16 µM | TGI [28]: 28.3 µM | LC50 [29]: > 100 µM | LC50 [30]: > 100 µM | GI50 [31]: 10.1 µM | TGI [31]: 51.3 µM | LC50 [32]: 90.6 µM | GI50 [33]: 4.93 µM | TGI [33]: 21.2 µM | LC50 [34]: 97.6 µM | GI50 [35]: 18.9 µM | TGI [35]: > 100 µM | GI50 [36]: 2.41 µM | TGI [36]: > 100 µM | GI50 [37]: 2.07 µM | TGI [37]: 8.02 µM | GI50 [38]: 11.6 µM | TGI [38]: 38.9 µM | GI50 [39]: 4 µM | TGI [39]: 23.6 µM
